One molecule from ChEMBL document CHEMBL5579886, “Selective Degradation of MLK3 by a Novel CEP1347-VHL-02 PROTAC Compound Limits the Oncogenic Potential of TNBC” (J Med Chem, 2024) can be followed below.

Active and inactive are the calls of the source. The rule behind the calls is not given here.

The target in experiment [1] is T1, von Hippel-Lindau disease tumor suppressor/Mitogen-activated protein kinase kinase kinase 9 (Homo sapiens) (UniProt P80192+P40337). Kind of experiment: PROTAC activity at VHL/MLK1 in human MDA-MB-468 cells assessed as protein degradation at 1 uM incubated for 24 hrs by immunoblot analysis. Format: cell-based. In outline:
(§1)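 Endogenous MLK1, MLK2 or MLK4 levels in MCF-7 and MDA-MB-468 cells. Cells were grown in high-glucose DMEM with 10% FBS, seeded at 100 000 cells/well and treated the next day for 24 h, with DMSO as control. Lysis was in RIPA with protease inhibitor, followed by 10% SDS-PAGE, nitrocellulose transfer and ECL immunoblot with GAPDH or β-actin as loading control.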
In general terms: Immunoblotting shows a protein as a band on a membrane.

The target in experiment [2] is T2, von Hippel-Lindau disease tumor suppressor/Mitogen-activated protein kinase kinase kinase 11 (Homo sapiens, UniProt Q16584+P40337). Kind of experiment: PROTAC activity at VHL/MLK3 in human MCF7 cells assessed as protein degradation at 1 uM by Western blot analysis. Format: cell-based. The conditions noted are these: time 4-48 hrs, TDE = time-dependent effect.
Target sequence in this assay (P40337 whole entry, looked up): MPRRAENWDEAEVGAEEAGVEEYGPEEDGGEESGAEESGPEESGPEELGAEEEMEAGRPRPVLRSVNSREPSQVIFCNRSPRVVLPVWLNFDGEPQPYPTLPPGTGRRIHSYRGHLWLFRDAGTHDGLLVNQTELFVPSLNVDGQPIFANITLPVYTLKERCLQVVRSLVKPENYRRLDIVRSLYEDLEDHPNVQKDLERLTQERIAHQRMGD
Target sequence in this assay (Q16584 whole entry, looked up): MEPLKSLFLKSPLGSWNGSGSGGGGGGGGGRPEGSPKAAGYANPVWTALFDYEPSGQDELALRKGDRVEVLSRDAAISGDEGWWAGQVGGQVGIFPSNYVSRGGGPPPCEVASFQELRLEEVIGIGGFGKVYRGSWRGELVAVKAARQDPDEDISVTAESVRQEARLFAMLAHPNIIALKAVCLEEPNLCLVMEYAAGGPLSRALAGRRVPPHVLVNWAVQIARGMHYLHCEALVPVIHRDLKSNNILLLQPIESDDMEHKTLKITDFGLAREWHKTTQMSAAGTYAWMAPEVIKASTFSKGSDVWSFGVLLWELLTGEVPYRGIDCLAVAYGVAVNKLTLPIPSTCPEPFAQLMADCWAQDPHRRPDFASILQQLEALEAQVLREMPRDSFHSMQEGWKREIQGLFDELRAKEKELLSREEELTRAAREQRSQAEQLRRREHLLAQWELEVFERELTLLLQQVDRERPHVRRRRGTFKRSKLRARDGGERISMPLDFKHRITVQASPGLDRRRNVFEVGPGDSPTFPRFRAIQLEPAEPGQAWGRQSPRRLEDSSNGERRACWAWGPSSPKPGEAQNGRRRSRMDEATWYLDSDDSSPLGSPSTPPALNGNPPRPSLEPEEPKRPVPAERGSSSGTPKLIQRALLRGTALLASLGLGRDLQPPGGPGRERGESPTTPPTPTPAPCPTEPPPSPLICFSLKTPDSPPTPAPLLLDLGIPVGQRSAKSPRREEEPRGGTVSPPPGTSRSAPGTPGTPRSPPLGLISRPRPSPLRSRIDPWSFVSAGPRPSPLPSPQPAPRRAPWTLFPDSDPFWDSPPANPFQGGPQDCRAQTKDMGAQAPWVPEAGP
Experiment [3] deals with T3, von Hippel-Lindau disease tumor suppressor/Mitogen-activated protein kinase kinase kinase 21 (Homo sapiens) (UniProt P40337+Q5TCX8). Kind of experiment: PROTAC activity at IAP/MLK4 in human MCF7 cells assessed as protein degradation at 1 uM incubated for 24 hrs by immunoblot analysis. Format: cell-based. In short, it runs like this:
as §1

Experiment [4] concerns MDA-MB-468. Kind of experiment: Effect on MLK3 mRNA level in human MDA-MB-468 cells at 1 uM measured after 24 hrs by RT-qPCR analysis. The format is functional, cell-based. In outline: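 Total RNA extracted from MCF-7 and MDA-MB-468 cells 24 h after PROTAC treatment, purity and concentration checked spectrophotometrically, reverse transcribed to cDNA and MLK3 transcript quantified by RT-qPCR.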
(In general: In qPCR the cycle at which signal appears reflects the starting amount.)

Experiment [5] relates to MDA-MB-468. The experiment in a line: Induction of apoptosis in human MDA-MB-468 cells at 1 uM measured after 48 hrs by Annexin V-FITC/PI staining based flow cytometry. The format is functional, cell-based. In short, it runs like this: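 Cells seeded at 50 000/well, treated 48 h with 1 μM PROTAC or DMSO; cells plus supernatant stained with Alexa Fluor488 Annexin V for 30 min at room temperature in the dark, PI added 5 min before flow cytometry. At least three repeats.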

Experiment [6] has as its system MDA-MB-468. Kind of experiment: Growth inhibition of human MDA-MB-468 cell spheroids in low-attachment surface at 1 uM incubated for 10 days. Format: functional, cell-based. To be noted: time 10.0 day. In outline: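 Cells grown 10 days in low-attachment surface plates in medium containing 1 μM PROTAC or DMSO; spheroid growth assessed.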
The test system of a further experiment is MCF7. The experiment in a line: Inhibition of cell migration in human MCF7 cells at 1 uM incubated for 24 hrs by transwell assay. Format: functional, cell-based. In short, it runs like this:
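Boyden inserts, 8 μm pores: 200 000 cells in serum-free DMEM with 1 μM PROTAC or DMSO, 20% FBS DMEM below as chemoattractant, 24 h at 37 °C, 5% CO2. Migrated cells fixed, crystal violet stained and counted by image analysis; at least three repeats.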

Experiment [7] addresses T4, von Hippel-Lindau disease tumor suppressor/Mitogen-activated protein kinase kinase kinase 10 (Homo sapiens) (UniProt Q02779+P40337). Kind of experiment: PROTAC activity at VHL/MLK2 in human MCF7 cells assessed as protein degradation at 1 uM incubated for 24 hrs by immunoblot analysis. The format is cell-based. In outline:
as §1

Experiment [8] concerns the target T2, von Hippel-Lindau disease tumor suppressor/Mitogen-activated protein kinase kinase kinase 11. The experiment in a line: PROTAC activity at VHL/MLK3 in human MDA-MB-468 cells assessed as protein degradation measured after 24 hrs by Western blot analysis. The format is cell-based. In short, it runs like this:
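Endogenous MLK3: cells seeded at 100 000/well, treated next day for 24 h with PROTAC at 0.1–5 μM, DMSO control; immunoblot with GAPDH or β-actin loading control. Remaining MLK3 percentage plotted against concentration to derive DC50 and Dmax.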
Target sequence in this assay (Q16584 whole entry): as the sequence (Q16584 whole entry, looked up) above
Target sequence in this assay (P40337 whole entry): as the sequence (P40337 whole entry, looked up) above

In experiment [9] the target is T3, von Hippel-Lindau disease tumor suppressor/Mitogen-activated protein kinase kinase kinase 21 (Homo sapiens). The experiment in a line: PROTAC activity at VHL/DOX-inducible MLK4 (unknown origin) overexpressed in human A-375 cells assessed as protein degradation at 0.1 to 5 uM incubated for 24 hrs by immunoblot analysis. Format: cell-based. To be noted: dose 0.1-5 µM. In outline: (§2)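 A375 cells carried lentiviral DOX-inducible MLK1, MLK2 or MLK4 and were grown in RPMI-1640 with 10% FBS. Cells were seeded at 100 000/well and induced with 1 μg/mL DOX. After 24 h they were treated at 0.1–5 μM for 24 h, with DMSO as control. Levels were read by ECL immunoblot of RIPA lysates, with GAPDH or β-actin loading control.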

Experiment [10] has as its target T2, von Hippel-Lindau disease tumor suppressor/Mitogen-activated protein kinase kinase kinase 11. Kind of experiment: PROTAC activity at VHL/MLK3 in human MCF7 cells assessed as protein degradation at 1 uM measured after 24 hrs by immunoblot analysis. Format: cell-based. In outline:
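MCF-7 and MDA-MB-468 cells were treated for 24 h across 0.1–5 μM, with DMSO as control. MLK3 was immunoblotted and quantified as percent remaining versus concentration, from which DC50 and Dmax were derived.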
Target sequence in this assay (P40337 whole entry, looked up): as above
Target sequence in this assay (Q16584 whole entry, looked up): as the sequence (Q16584 whole entry, looked up) above

Experiment [11] has the same target. Kind of experiment: PROTAC activity at VHL/MLK3 in human MCF7 cells assessed as half life of protein degradation at 1 uM by Western blot analysis. Format: cell-based. In outline:
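Endogenous MLK3: cells seeded at 100 000/well, treated next day with 1 μM PROTAC for 4–48 h, DMSO control; immunoblot with GAPDH or β-actin loading control. Remaining MLK3 quantified over time and t1/2 derived.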
Target sequence in this assay (P40337 whole entry, looked up): as the sequence (P40337 whole entry, looked up) above
Target sequence in this assay (Q16584 whole entry, looked up): as the sequence (Q16584 whole entry, looked up) above

Experiment [12] deals with T1, von Hippel-Lindau disease tumor suppressor/Mitogen-activated protein kinase kinase kinase 9 (Homo sapiens). Kind of experiment: PROTAC activity at VHL/MLK1 in human MCF7 cells assessed as protein degradation at 1 uM incubated for 24 hrs by immunoblot analysis. Format: cell-based. In outline: as §1
The target of experiment [13] is T3, von Hippel-Lindau disease tumor suppressor/Mitogen-activated protein kinase kinase kinase 21 (Homo sapiens). The experiment in a line: PROTAC activity at VHL/MLK4 in human MDA-MB-468 cells assessed as protein degradation at 1 uM incubated for 24 hrs by immunoblot analysis. The format is cell-based. In outline:
as §1

Experiment [14] concerns the target T4, von Hippel-Lindau disease tumor suppressor/Mitogen-activated protein kinase kinase kinase 10 (Homo sapiens). Kind of experiment: PROTAC activity at IAP/MLK2 in human MDA-MB-468 cells assessed as protein degradation at 1 uM incubated for 24 hrs by immunoblot analysis. The format is cell-based. In short, it runs like this: as §1
Experiment [15] deals with MDA-MB-468. Kind of experiment: Inhibition of colony formation in human MDA-MB-468 cells at 1 uM incubated for 15 days by crystal violet staining based analysis. Format: functional, cell-based. To be noted: time 15.0 day. In outline:
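5000 cells per 6 cm plate in triplicate with 1 μM PROTAC or DMSO, medium changed every 5 days; colonies stained with crystal violet after 14–15 days. Three independent experiments, mean ± SD, unpaired t-test against control.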

Experiment [16] has as its target T2, von Hippel-Lindau disease tumor suppressor/Mitogen-activated protein kinase kinase kinase 11. The experiment in a line: PROTAC activity at VHL/DOX-inducible MLK3 (unknown origin) overexpressed in human HCC1806 cells assessed as protein degradation at 0.25 uM incubated for 24 hrs by immunoblot analysis. Format: cell-based.
Target sequence in this assay (P40337 whole entry, looked up): as the sequence (P40337 whole entry, looked up) above
Target sequence in this assay (Q16584 whole entry, looked up): as the sequence (Q16584 whole entry, looked up) above
For experiment [17], the target named is T1, von Hippel-Lindau disease tumor suppressor/Mitogen-activated protein kinase kinase kinase 9 (Homo sapiens). The experiment in a line: PROTAC activity at VHL/DOX-inducible MLK1 (unknown origin) overexpressed in human A-375 cells assessed as protein degradation at 0.1 to 5 uM incubated for 24 hrs by immunoblot analysis. The conditions noted are these: dose 0.1-5 µM. Format: cell-based. In short, it runs like this: as §2

A short description of experiment [18]: PROTAC activity at IAP/MLK1 in human MCF7 cells assessed as protein degradation at 1 uM incubated for 24 hrs by immunoblot analysis.
For experiment [19], the target named is T2, von Hippel-Lindau disease tumor suppressor/Mitogen-activated protein kinase kinase kinase 11. Kind of experiment: PROTAC activity at VHL/MLK3 in human MCF7 cells assessed as protein degradation at 1 uM measured after 24 hrs by immunoblot analysis.
Target sequence in this assay (P40337 whole entry, looked up): as the sequence (P40337 whole entry, looked up) above
Target sequence in this assay (Q16584 whole entry, looked up): as the sequence (Q16584 whole entry, looked up) above

T1 sequence (P40337 whole entry, looked up): as the sequence (P40337 whole entry, looked up) above
T1 sequence (P80192 whole entry, looked up): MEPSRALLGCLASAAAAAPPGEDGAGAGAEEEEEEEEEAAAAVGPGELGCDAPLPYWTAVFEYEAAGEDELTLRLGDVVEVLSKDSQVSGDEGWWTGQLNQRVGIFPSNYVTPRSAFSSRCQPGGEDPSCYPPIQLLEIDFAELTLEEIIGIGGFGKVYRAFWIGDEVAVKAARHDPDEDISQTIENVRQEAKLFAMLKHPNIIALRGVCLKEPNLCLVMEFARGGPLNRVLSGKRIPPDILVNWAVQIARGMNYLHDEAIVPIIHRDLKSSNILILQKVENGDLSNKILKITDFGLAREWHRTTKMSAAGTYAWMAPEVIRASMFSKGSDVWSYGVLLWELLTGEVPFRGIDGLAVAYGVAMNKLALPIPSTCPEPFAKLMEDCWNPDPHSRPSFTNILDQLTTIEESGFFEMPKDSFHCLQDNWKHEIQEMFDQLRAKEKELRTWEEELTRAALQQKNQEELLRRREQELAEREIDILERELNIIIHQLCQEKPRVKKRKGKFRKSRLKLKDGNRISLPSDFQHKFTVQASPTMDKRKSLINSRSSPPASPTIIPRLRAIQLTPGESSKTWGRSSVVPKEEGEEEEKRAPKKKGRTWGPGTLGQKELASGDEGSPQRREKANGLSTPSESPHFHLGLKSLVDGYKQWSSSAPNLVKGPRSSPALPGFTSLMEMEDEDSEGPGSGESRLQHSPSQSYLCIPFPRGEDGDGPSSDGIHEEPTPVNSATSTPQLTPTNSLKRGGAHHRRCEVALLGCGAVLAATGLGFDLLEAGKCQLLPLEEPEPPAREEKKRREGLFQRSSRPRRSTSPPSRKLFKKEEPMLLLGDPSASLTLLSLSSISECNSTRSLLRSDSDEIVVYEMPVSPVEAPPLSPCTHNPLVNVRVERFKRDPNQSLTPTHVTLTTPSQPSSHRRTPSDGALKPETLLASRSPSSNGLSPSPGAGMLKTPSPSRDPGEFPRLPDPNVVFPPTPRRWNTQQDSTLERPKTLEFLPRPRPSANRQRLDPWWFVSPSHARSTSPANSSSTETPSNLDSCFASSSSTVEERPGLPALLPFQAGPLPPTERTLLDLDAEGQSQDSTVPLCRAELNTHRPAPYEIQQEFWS
T3 sequence (P40337 whole entry, looked up): as the sequence (P40337 whole entry, looked up) above
T3 sequence (Q5TCX8 whole entry, looked up): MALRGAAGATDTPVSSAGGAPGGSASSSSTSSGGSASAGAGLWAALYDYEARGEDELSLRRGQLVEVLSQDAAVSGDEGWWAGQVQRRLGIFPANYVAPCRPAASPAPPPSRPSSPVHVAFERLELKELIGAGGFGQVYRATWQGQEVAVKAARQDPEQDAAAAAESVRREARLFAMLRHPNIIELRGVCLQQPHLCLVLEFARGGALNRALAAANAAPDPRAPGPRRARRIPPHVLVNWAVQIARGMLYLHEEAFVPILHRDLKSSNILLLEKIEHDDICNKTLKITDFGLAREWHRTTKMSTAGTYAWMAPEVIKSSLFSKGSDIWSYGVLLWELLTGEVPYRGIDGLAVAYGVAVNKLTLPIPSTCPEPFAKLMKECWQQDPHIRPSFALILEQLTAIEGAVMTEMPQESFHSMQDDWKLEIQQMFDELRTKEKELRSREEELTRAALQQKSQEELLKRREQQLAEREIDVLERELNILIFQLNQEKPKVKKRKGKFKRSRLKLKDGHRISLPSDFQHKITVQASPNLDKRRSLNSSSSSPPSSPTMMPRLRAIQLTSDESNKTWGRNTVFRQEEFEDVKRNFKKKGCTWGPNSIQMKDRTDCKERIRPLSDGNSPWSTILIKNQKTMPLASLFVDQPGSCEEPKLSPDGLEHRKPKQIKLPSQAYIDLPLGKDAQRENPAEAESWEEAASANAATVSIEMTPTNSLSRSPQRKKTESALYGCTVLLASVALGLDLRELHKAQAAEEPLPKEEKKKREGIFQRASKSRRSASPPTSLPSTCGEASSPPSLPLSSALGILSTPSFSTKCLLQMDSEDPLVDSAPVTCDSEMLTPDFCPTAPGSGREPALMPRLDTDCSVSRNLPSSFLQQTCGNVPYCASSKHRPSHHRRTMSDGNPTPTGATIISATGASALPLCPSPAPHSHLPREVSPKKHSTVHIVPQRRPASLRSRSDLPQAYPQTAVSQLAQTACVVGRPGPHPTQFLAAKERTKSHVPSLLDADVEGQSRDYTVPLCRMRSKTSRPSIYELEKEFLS
T4 sequence (P40337 whole entry, looked up): as the sequence (P40337 whole entry, looked up) above
T4 sequence (Q02779 whole entry, looked up): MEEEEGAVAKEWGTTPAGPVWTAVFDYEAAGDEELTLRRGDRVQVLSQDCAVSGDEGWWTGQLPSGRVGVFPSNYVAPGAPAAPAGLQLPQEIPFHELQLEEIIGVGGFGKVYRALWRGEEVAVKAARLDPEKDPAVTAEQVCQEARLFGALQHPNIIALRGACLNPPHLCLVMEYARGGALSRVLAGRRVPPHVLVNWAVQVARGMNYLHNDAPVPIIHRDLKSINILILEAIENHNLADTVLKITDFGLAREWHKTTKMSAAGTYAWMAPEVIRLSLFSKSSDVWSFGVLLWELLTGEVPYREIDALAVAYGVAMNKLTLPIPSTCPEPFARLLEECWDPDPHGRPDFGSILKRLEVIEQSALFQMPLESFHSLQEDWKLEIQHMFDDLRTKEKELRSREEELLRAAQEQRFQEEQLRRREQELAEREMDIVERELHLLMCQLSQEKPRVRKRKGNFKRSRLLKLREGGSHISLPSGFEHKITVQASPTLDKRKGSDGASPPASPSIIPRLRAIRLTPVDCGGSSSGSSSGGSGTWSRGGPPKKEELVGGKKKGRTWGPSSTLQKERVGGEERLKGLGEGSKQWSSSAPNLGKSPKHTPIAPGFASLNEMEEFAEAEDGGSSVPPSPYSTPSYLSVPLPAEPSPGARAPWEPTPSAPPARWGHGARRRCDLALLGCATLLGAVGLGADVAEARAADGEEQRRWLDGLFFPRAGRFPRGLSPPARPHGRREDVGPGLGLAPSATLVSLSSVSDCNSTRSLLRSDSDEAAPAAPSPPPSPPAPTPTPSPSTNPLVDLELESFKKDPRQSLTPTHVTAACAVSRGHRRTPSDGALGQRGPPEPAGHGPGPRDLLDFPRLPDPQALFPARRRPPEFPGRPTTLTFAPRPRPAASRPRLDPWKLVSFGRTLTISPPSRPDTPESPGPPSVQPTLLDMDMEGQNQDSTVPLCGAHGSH

Regarding `CCSCc1ccc2c(c1)c1c3c(c4c5cc(CSCC)ccc5n5c4c1n2[C@H]1C[C@](O)(C(=O)NCCOCCOCCOCC(=O)N[C@H](C(=O)N2C[C@H](O)C[C@H]2C(=O)N[C@@H](C)c2ccc(-c4scnc4C)cc2)C(C)(C)C)[C@]5(C)O1)CNC3=O`, the outcome (in [1]; in experiment [3]; with MDA-MB-468 [4]; in [7]; in [9]; in experiment [12]) was inactive. Moreover, the outcome in [13], in experiment [14], in experiment [17] and in [18] was inactive. The Activity result in experiment [2] is “Tde”. The result (in the experiment on MDA-MB-468 [5]; in experiment [10]; in experiment [16]; in experiment [19]) was Active. The “growth inhibition (GI)” value with MDA-MB-468 [6] is “Active”. For the same molecule, the inhibition entry with MCF7 is “inactive”. Moreover, the 50% degradation concentration (DC50) (usually the concentration at which degradation of the target reaches its halfway point) in [8] was determined as 300 nM. The T1/2 in [11] was found to be 2.5 h. For the same molecule, in the experiment with MDA-MB-468 [15], the inhibition entry is “Active”.
